Measurements gathered from unrelated publications.
Lines come from different studies, so protocols differ.
ESR1: Estrogen receptor (ESR1, Homo sapiens, UniProt P03372)
TYR: Tyrosinase (TYR, Homo sapiens, UniProt P14679)
NR3C1: Glucocorticoid receptor (NR3C1, Homo sapiens, UniProt P04150)
PIK3C3: Phosphatidylinositol 3-kinase catalytic subunit type 3 (PIK3C3, Homo sapiens, UniProt Q8NEB9)
Si: Sucrase-isomaltase, intestinal (Si, Rattus norvegicus, UniProt P23739)

Oc1cccc(Nc2nc(-c3ccc(F)cc3F)cs2)c1  inhibition (ESR1; cell-free assay; 10 µM): 11.2%
O=C1N=C(N2CCCCN2)S/C1=C\c1ccc(F)cc1O  inhibition (Nociceptin receptor (OPRL1, Homo sapiens, UniProt P41146); ligand displacement, radioligand; 10 µM): < 10%
Cc1ccc(C(C)C)cc1NC(=O)COC(=O)c1cccc(O)c1  inhibition (TYR; enzyme activity, inhibitor; 50 µg/mL): 61.2%
O=C(c1ccc(F)cc1)N(Cc1ccccc1)C1CCCCC1  inhibition (NR3C1; cell-free assay; 10 µM): 9%
CC(CN(C)C)C(Oc1cccc2ccccc12)c1cccs1 (centres unmarked)  inhibition (Norepinephrine transporter (Slc6a2, Rattus norvegicus, UniProt Q9WTR4); ligand displacement, radioligand; 10 µM, cell membranes): < 70%
CN(C)C1CCN(CC#Cc2nn(C3CCCC3)c3nc(NCc4ccccc4)ncc23)C1 (centres unmarked)  inhibition (Inhibitor of nuclear factor kappa-B kinase subunit beta (IKBKB, Homo sapiens, UniProt O14920); enzyme activity, inhibitor, FRET; 0.1 µM): -1%
CC(C)CCn1c(SCC(=O)Nc2ccccc2C(F)(F)F)nc2nccnc2c1=O  inhibition (PIK3C3; enzyme activity, inhibitor; 10 µM): < 20%
COc1cc(NC(C)=O)c(Cl)cc1C(=O)Nc1nccs1  inhibition (NR3C1; cell-free assay; 10 µM): 11%
O=c1c(O[C@@H]2O[C@H](CO)[C@@H](O)[C@H](O)[C@H]2O)c(-c2ccc(O)c(O)c2)oc2cc(O)cc(O)c12  inhibition (Si; enzyme activity, inhibitor; 200 µg/mL): 61.4%
Cc1ccc(C(C)C)cc1NC(=O)COC(=O)c1ccc(O)c(O)c1  inhibition (TYR; enzyme activity, inhibitor; 50 µg/mL): 56.9%
O=c1c(O[C@@H]2O[C@@H](CO)[C@H](O)[C@H]2O)c(-c2ccc(O)c(O)c2)oc2cc(O)cc(O)c12  inhibition (Si; enzyme activity, inhibitor; 25 µg/mL): 28.6%
N#Cc1cc(Cn2c(N3CCCC3)nc3ccccc32)ccc1F  inhibition (Alpha-2C adrenergic receptor (ADRA2C, Homo sapiens, UniProt P18825); ligand displacement; 10 µM): 16.1%
O=C(CSc1nc2nccnc2c(=O)n1CCc1ccccc1)Nc1ccccc1  inhibition (PIK3C3; enzyme activity, inhibitor; 10 µM): < 20%
O=C(Nc1ccc(S(=O)(=O)N2CCC(Cl)CC2)cc1)c1ccc([N+](=O)[O-])o1  inhibition (ESR1; ligand displacement, radioligand; 10 µM): 0%
CCN(Cc1ccccc1C(F)(F)F)C(=O)C1CCN(S(=O)(=O)c2ccc3[nH]ncc3c2)CC1  inhibition (NR3C1; ligand displacement, radioligand; 10 µM): 1%
Cc1ccc(C(C)C)cc1NC(=O)COC(=O)/C=C/c1ccc(O)cc1  inhibition (TYR; enzyme activity, inhibitor; 50 µg/mL): 55.8%
CCN(CC)CCNC(=O)c1c(C)[nH]c(/C=C2\C(=O)Nc3ccc(F)cc32)c1C  inhibition (Mitogen-activated protein kinase 14 (MAPK14, Homo sapiens, UniProt Q16539); enzyme activity, inhibitor; 0.3 µM): -11%
CNc1cc(Oc2cc(C(=O)Nc3cc(N4CCN(C)CC4)cc(C(F)(F)F)c3)ccc2C)ncn1  inhibition (Serine/threonine-protein kinase SMG1 (SMG1, Homo sapiens, UniProt Q96Q15); target engagement in cells, inhibitor, chemoproteomics; Huh-7; 1 µM): -15.7%
Cc1ccc(Nc2nccc(N(C)c3ccc4c(C)n(C)nc4c3)n2)cc1S(N)(=O)=O  inhibition (Abl2 (Mus musculus, UniProt Q4JIM5); enzyme activity, inhibitor; 0.3 µM): 38%
COc1cc(-c2cc(-c3ccc(N4CCNCC4)cc3)cnc2C)cc(OC)c1OC  inhibition (cAMP-dependent protein kinase catalytic subunit beta (PRKACB, Homo sapiens, UniProt P22694); enzyme activity, inhibitor; 0.1 µM): 2%
O=C(c1ccc(Cl)cc1)N(Cc1ccccc1)C1CCCCC1  inhibition (ESR1; cell-free assay; 10 µM): -2.9%
Cc1ccc(C(C)C)cc1NC(=O)COC(=O)/C=C/c1ccc(Cl)cc1  inhibition (TYR; enzyme activity, inhibitor; 50 µg/mL): 57.4%
O=C1OC[C@H]2OC(=O)c3cc(O)c(O)c(O)c3-c3c(O)c(O)c(O)c4c3C(=O)O[C@H]([C@H]3OC(=O)c5c-4c(O)c(O)c(O)c5[C@H]3O)[C@@H]2OC(=O)c2cc(O)c(O)c(O)c2-c2c1cc(O)c(O)c2O  inhibition (Si; enzyme activity, inhibitor; 50 µg/mL): 28.4%
Cc1ccc(C(C)C)cc1NC(=O)COC(=O)c1cc(O)cc(O)c1  inhibition (TYR; enzyme activity, inhibitor; 50 µg/mL): 54.6%
CNC(=O)c1cc(Oc2ccc(NC(=O)Nc3ccc(Cl)c(C(F)(F)F)c3)cc2)ccn1  inhibition (Mitogen-activated protein kinase 14 (MAPK14, Homo sapiens, UniProt Q16539, T106M); enzyme activity, inhibitor; 0.3 µM): 59%
CN1CC(Oc2cnc(C#N)cc2-c2ccn3nc(NC(=O)C4CC4)cc3c2)C1  inhibition (Eukaryotic translation initiation factor 2-alpha kinase 1 (EIF2AK1, Homo sapiens, UniProt Q9BQI3); enzyme activity, inhibitor; 1 µM): -8%
